Assay results reported in PubChem BioAssay.
Results filed as inconclusive are left out.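 Rule for the calls, unless noted: active = RAM network inhibition above 8.4% in each of two replicates, 3 SD over the compound average; inconclusive = above 8.4% inhibition in only one replicate; inactive = 8.4% inhibition or less in each replicate.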

Columns and labels:
[1] = OD615 S. cerevisiae growth inhibition, permissive medium, pilot counter-assay, permissive growth control for S. cerevisiae lifespan shortening project (AID 705;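 active = growth inhibition above 25% in both replicates, a cutoff set 3 SD above the mean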); conditions: OD615, 24 h, at 10 µM, stronger effect = higher value
Procedure, shortened: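 Material: engineered DeaD yeast; Compound: one dose 10 µM, DMSO 0.25% final; Detection: absorbance (optical density) at 615 nm; Buffer or medium: permissive raffinose/galactose medium; Timing: 24 h exposure, 30 °C.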

[2] = Restrictive medium S. cerevisiae growth inhibition, OD615, pilot screen of yeast lifespan reduction project, restrictive growth control (AID 706;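 active = growth inhibition above a set limit, 3 SD over mean compound inhibition, in both replicates, cut at about 43% in these data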;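 note: modified DeaD lifespan yeast strain shifted to restrictive glucose medium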); conditions: OD615, 48 h, at 10 µM, stronger effect = higher value
Procedure, shortened: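 Buffer or medium: restrictive glucose medium (CSMM-D); test system: modified S. cerevisiae; doses: single dose of 10 µM compound final, 0.25% DMSO; schedule: 48 h compound exposure at 30 °C; detection: absorbance (optical density) measured at 615 nm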

[3] = viability gain of MRP-1-high H69AR cells under doxorubicin, pilot screen, MRP-1 activator project, CellTiter-Glo, duplicate (AID 807;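 active = viability increase at or above a cutoff of the median across tested compounds plus 3 SD, cut at about 8.5% in these data, passing the limit was not always enough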;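 note: compound pretreatment 18-22 h then 72 h combined with doxorubicin; 0% = doxorubicin alone and 100% = vehicle without doxorubicin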); conditions: H69AR viability with doxorubicin, CellTiter-Glo luminescence; at 10 µM; stronger effect = higher value
[4] = growth suppression of beta-catenin knockout HCT116, pilot screen, human colon tumor cells (AID 823;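 active = cell viability at or below a set limit in both duplicate runs, the limit being the all-compound median minus 4 SD, cut at about 23% in these data, passing the limit was not always enough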;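 note: 0% = wells killed by 20 µM Hyamine and 100% = untreated DMSO cell wells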); conditions: CellTiter-Glo, 60 h, at 10 µM, stronger effect = lower value
[5] = growth suppression of PTEN-deleted HCT116, pilot screen, cell-based, HCT116 clonal line, CellTiter-Glo (AID 824;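 active = viability at or below 27.92% in each of two runs, the all-compound median minus 4 SD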;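 note: 0% = 20 µM Hyamine control and 100% = vehicle cell control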); conditions: 60 h, at 10 µM, stronger effect = lower value
[6] = inhibitors of the yeast RAM network, pilot screen, dse1pr::URA3 reporter, 5-FOA selection (AID 869;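 active = inhibition over a set limit, the all-compound mean plus 3 SD, in both replicate runs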;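 note: 0% = DMSO wells with no growth and 100% = 10 µM 1-NA-PP1 with full growth; RAM network block rescues cells from 5-FOA so hits raise OD615 growth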); conditions: S. cerevisiae dse1pr::URA3 5-FOA growth, OD615, 2 d; at 10 µM; stronger effect = higher value; strain carries analog-sensitive mutant Cbk1 kinase
[7] = RAM signaling pathway blockade in yeast – S. cerevisiae, Pdr1DBD-CYC8 efflux-inhibited sensitized strain, primary screen (AID 1298);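 note: 0% = DMSO untreated cells without growth and 100% = 10 µM 1-NA-PP1 full growth; higher means more yeast growth rescued from 5-FOA killing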; conditions: S. cerevisiae cbk1-as DSE1-URA3 strain, 5-FOA growth OD615, 2 d; at 50 µM; stronger effect = higher value

CCCCc1ccc(NC(=O)OC)cc1
inactive: growth inhibition [1] 1.49% | growth inhibition [2] 10.8% | viability increase [3] 3.48% | viability [4] 104% | viability [5] 90.6% | inhibition [6] 2.21% | RAM network inhibition [7] -2%

C=CCc1cc(/C=N/n2cnnc2)cc(OCC)c1O
inactive: growth inhibition [1] -10.7% | growth inhibition [2] -1.86% | viability increase [3] -2.46% | viability [4] 102% | viability [5] 94.7% | inhibition [6] 0.925% | RAM network inhibition [7] 0.6%

COc1ccc(C(=O)N(Cc2nc(-c3ccc(C)cc3)no2)C(C)C)cc1OC
inactive: growth inhibition [1] -12.1% | growth inhibition [2] -6.13% | viability increase [3] 1.37% | viability [4] 93.6% | viability [5] 79.3% | inhibition [6] 3.8% | RAM network inhibition [7] 5.36%

CCOC(=O)c1c(C)n(C)c2ccc(OCC(O)CN(CC)CC)cc12 (stereo unspecified)
inactive: growth inhibition [1] -9.63% | growth inhibition [2] -1.99% | viability increase [3] -4.23% | viability [4] 77.6% | viability [5] 81.5% | inhibition [6] 1.71% | RAM network inhibition [7] -0.57%

O=C1CC(c2ccccc2)C(C(=O)O)N1 (stereo unspecified)
inactive: growth inhibition [1] -0.84% | growth inhibition [2] -18.1% | viability increase [3] 1.77% | viability [4] 99.2% | viability [5] 102% | inhibition [6] 2.74% | RAM network inhibition [7] 0.37%

CC1CCCC(C)N1c1nnc(N)s1 (stereo unspecified)
inactive: growth inhibition [1] 0.52% | growth inhibition [2] 30.8% | viability increase [3] -1.42% | viability [4] 104% | viability [5] 102% | inhibition [6] 0.385% | RAM network inhibition [7] 0.17%

COc1ccc(-c2nc(CSCC(=O)N3CCN(C(=O)c4ccco4)CC3)c(C)o2)cc1OC
inactive: growth inhibition [1] -1.3% | growth inhibition [2] 0.055% | viability increase [3] -1.9% | viability [4] 106% | viability [5] 103% | inhibition [6] -0.54% | RAM network inhibition [7] 5.11%

c1ccc(COc2ccc(Nc3ncnc4nc[nH]c34)cc2)cc1
inactive: growth inhibition [1] -2.53% | growth inhibition [2] 7.49% | viability increase [3] -0.86% | viability [4] 85.7% | viability [5] 83% | inhibition [6] 0.435% | RAM network inhibition [7] 4.8%

COC(=O)CN1C(=O)COc2ccc(Cl)cc21
inactive: growth inhibition [1] 4.22% | growth inhibition [2] -4.81% | viability increase [3] -0.89% | viability [4] 104% | viability [5] 94% | inhibition [6] 0.605% | RAM network inhibition [7] 2.29%

CCOC(=O)c1[nH]c2ccccc2c1NC(=O)c1ccc2c(c1)OCO2
inactive: growth inhibition [1] -2.92% | growth inhibition [2] -6.88% | viability increase [3] -4.72% | viability [4] 85.6% | viability [5] 85.6% | inhibition [6] 1.8% | RAM network inhibition [7] 2.88%

Cc1cccc(OCCCCCNCCO)c1
inactive: growth inhibition [1] -16% | growth inhibition [2] -8.45% | viability increase [3] -0.72% | viability [4] 98.6% | viability [5] 94.6% | inhibition [6] 1.7% | RAM network inhibition [7] 0.57%

COC(=O)CN1C(=O)CC(C)(C)Sc2ccccc21
inactive: growth inhibition [1] -16.9% | growth inhibition [2] -27.1% | viability increase [3] 1.77% | viability [4] 103% | viability [5] 101% | inhibition [6] 2.17% | RAM network inhibition [7] 2.53%

CC(Oc1ccccc1F)C(=O)NCCN1CCCCC1 (stereo unspecified)
inactive: growth inhibition [1] -9.04% | growth inhibition [2] -8.32% | viability increase [3] -0.4% | viability [4] 91.9% | viability [5] 93.6% | inhibition [6] 0.865% | RAM network inhibition [7] 3.01%

O=C1CC(N2CCN(c3nc4ccccc4s3)CC2)C(=O)N1c1ccc(F)cc1 (stereo unspecified)
inactive: growth inhibition [1] 0.4% | growth inhibition [2] 0.52% | viability increase [3] 6.28% | viability [4] 88.7% | viability [5] 94.3% | inhibition [6] 1.54% | RAM network inhibition [7] 3.67%

O=C(c1cc(-c2cccs2)on1)N1CCCc2ccccc21
inactive: growth inhibition [1] -2.66% | growth inhibition [2] -4.53% | viability increase [3] -3.09% | viability [4] 103% | viability [5] 103% | inhibition [6] 2.58% | RAM network inhibition [7] -0.52%

CCc1cccc(Nc2cc(C)nc3ncnn23)c1
inactive: growth inhibition [1] -5.35% | growth inhibition [2] -1.55% | viability increase [3] -0.66% | viability [4] 99.8% | viability [5] 93% | inhibition [6] 0.465% | RAM network inhibition [7] 6.68%

Cc1ccc(Nc2nc(C3CC3)cs2)cc1
inactive: growth inhibition [1] -8.21% | growth inhibition [2] -0.01% | viability increase [3] -1.97% | viability [4] 92.5% | viability [5] 90.5% | inhibition [6] 1.38% | RAM network inhibition [7] 2.72%

COc1ccc(C(=O)N2CCN(c3c(C)cccc3C)CC2)cc1OC
inactive: growth inhibition [1] -19.6% | growth inhibition [2] -4.21% | viability increase [3] 0.4% | viability [4] 80.8% | viability [5] 72% | inhibition [6] 0.89% | RAM network inhibition [7] 1.36%
